Experimental data as given in ChEMBL document CHEMBL1159061, “Synthesis and biological properties of iron chelators based on a bis-2-(2-hydroxy-phenyl)-thiazole-4-carboxamide or -thiocarboxamide (BHPTC) scaffold” (Bioorg Med Chem, 2010).

System: SK-OV-3
Assay: Antiproliferative activity against human SKOV3 cells at 1 uM after 72 hrs by MTS assay
Assay type: functional
Conditions: SK-OV-3, 72 h
Procedure, shortened: (§1)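 Cells grown under 5% CO2: KB and HepG2 in DMEM with 10% FCS, penicillin, streptomycin and fungizone; HCT116, HT29, HCT15, MCF7, MCF7R, SK-OV3, PC-3, A549, HL60, K562 and SF268 in RPMI. Cells were plated in 96-well plates and dosed 24 h later from DMSO stocks (controls 1% DMSO final). After 72 h, MTS was added for 3 h at 37 °C and absorbance read at 490 nm. Inhibition = (1 − OD treated/OD control)×100, in triplicate.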
With `CC(=O)N(O)CCCCCNC(=O)CCC(=O)N(O)CCCCCNC(=O)CCC(=O)N(O)CCCCCN` [DEFEROXAMINE] the inhibition at 1 µM was 5%.

System: HepG2
Assay: Antiproliferative activity against human HepG2 cells at 10 uM after 72 hrs by MTS assay
Assay type: functional
Conditions: HepG2, 72 h
Procedure, shortened: as §1
`CC(=O)N(O)CCCCCNC(=O)CCC(=O)N(O)CCCCCNC(=O)CCC(=O)N(O)CCCCCN` [DEFEROXAMINE] showed an inhibition at 10 µM of 0%.

System: Hepatocyte
Assay: Cytoprotective activity in human hepatocytes assessed as inhibition of FeNTA-induced increase in extracellular LDH activity relative to control
Assay type: functional
Design: scale not given: the % may be the effect or the level left
Conditions: not given
With `CC(=O)N(O)CCCCCNC(=O)CCC(=O)N(O)CCCCCNC(=O)CCC(=O)N(O)CCCCCN` [DEFEROXAMINE] the Activity was 162%.

System: A549
Assay: Antiproliferative activity against human A549 cells at 1 uM after 72 hrs by MTS assay
Assay type: functional
Conditions: A549, 72 h
Procedure, shortened: as §1
For `CC(=O)N(O)CCCCCNC(=O)CCC(=O)N(O)CCCCCNC(=O)CCC(=O)N(O)CCCCCN` [DEFEROXAMINE], the inhibition at 1 µM was 2%.

System: PC-3
Assay: Antiproliferative activity against human PC3 cells at 1 uM after 72 hrs by MTS assay
Assay type: functional
Conditions: PC-3, 72 h
Procedure, shortened: as §1
`CC(=O)N(O)CCCCCNC(=O)CCC(=O)N(O)CCCCCNC(=O)CCC(=O)N(O)CCCCCN` [DEFEROXAMINE] showed an inhibition at 1 µM of 1%.

System: K562
Assay: Antiproliferative activity against human K562 cells at 1 uM after 72 hrs by MTS assay
Assay type: functional
Conditions: K562, 72 h
Procedure, shortened: as §1
In the case of `CC(=O)N(O)CCCCCNC(=O)CCC(=O)N(O)CCCCCNC(=O)CCC(=O)N(O)CCCCCN` [DEFEROXAMINE], the inhibition at 1 µM is reported as 0%.

System: SK-OV-3
Assay: Antiproliferative activity against human SKOV3 cells at 10 uM after 72 hrs by MTS assay
Assay type: functional
Conditions: SK-OV-3, 72 h
Procedure, shortened: as §1
For `CC(=O)N(O)CCCCCNC(=O)CCC(=O)N(O)CCCCCNC(=O)CCC(=O)N(O)CCCCCN` [DEFEROXAMINE], the inhibition at 10 µM was 52%.

System: A549
Assay: Antiproliferative activity against human A549 cells at 10 uM after 72 hrs by MTS assay
Assay type: functional
Conditions: A549, 72 h
Procedure, shortened: as §1
For `CC(=O)N(O)CCCCCNC(=O)CCC(=O)N(O)CCCCCNC(=O)CCC(=O)N(O)CCCCCN` [DEFEROXAMINE], the inhibition at 10 µM was 50%.

System: SF-268
Assay: Antiproliferative activity against human SF268 cells at 10 uM after 72 hrs by MTS assay
Assay type: functional
Conditions: SF-268, 72 h
Procedure, shortened: as §1
For `CC(=O)N(O)CCCCCNC(=O)CCC(=O)N(O)CCCCCNC(=O)CCC(=O)N(O)CCCCCN` [DEFEROXAMINE], the inhibition at 10 µM was 33%.

System: SF-268
Assay: Antiproliferative activity against human SF268 cells at 1 uM after 72 hrs by MTS assay
Assay type: functional
Conditions: SF-268, 72 h
Procedure, shortened: as §1
`CC(=O)N(O)CCCCCNC(=O)CCC(=O)N(O)CCCCCNC(=O)CCC(=O)N(O)CCCCCN` [DEFEROXAMINE] showed an inhibition at 1 µM of 0%.

System: HCT-15
Assay: Antiproliferative activity against human HCT15 cells at 10 uM after 72 hrs by MTS assay
Assay type: functional
Conditions: HCT-15, 72 h
Procedure, shortened: as §1
For `CC(=O)N(O)CCCCCNC(=O)CCC(=O)N(O)CCCCCNC(=O)CCC(=O)N(O)CCCCCN` [DEFEROXAMINE], the inhibition at 10 µM was 46%.

System: KB
Assay: Antiproliferative activity against human KB cells at 10 uM after 72 hrs by MTS assay
Assay type: functional
Conditions: not given
Procedure, shortened: as §1
Work on `CC(=O)N(O)CCCCCNC(=O)CCC(=O)N(O)CCCCCNC(=O)CCC(=O)N(O)CCCCCN` [DEFEROXAMINE] yielded an inhibition at 10 µM of 16%.

System: HL-60
Assay: Antiproliferative activity against human HL60 cells at 1 uM after 72 hrs by MTS assay
Assay type: functional
Conditions: HL-60, 72 h
Procedure, shortened: as §1
For `CC(=O)N(O)CCCCCNC(=O)CCC(=O)N(O)CCCCCNC(=O)CCC(=O)N(O)CCCCCN` [DEFEROXAMINE], the inhibition at 1 µM was 0%.

System: HepG2
Assay: Antiproliferative activity against human HepG2 cells at 1 uM after 72 hrs by MTS assay
Assay type: functional
Conditions: HepG2, 72 h
Procedure, shortened: as §1
For `CC(=O)N(O)CCCCCNC(=O)CCC(=O)N(O)CCCCCNC(=O)CCC(=O)N(O)CCCCCN` [DEFEROXAMINE], the inhibition at 1 µM was 0%.

System: HL-60
Assay: Antiproliferative activity against human HL60 cells at 10 uM after 72 hrs by MTS assay
Assay type: functional
Conditions: HL-60, 72 h
Procedure, shortened: as §1
`CC(=O)N(O)CCCCCNC(=O)CCC(=O)N(O)CCCCCNC(=O)CCC(=O)N(O)CCCCCN` [DEFEROXAMINE] gave an inhibition at 10 µM of 0%.

System: MCF7
Assay: Antiproliferative activity against doxorubicin-resistant human MCF7 cells at 10 uM after 72 hrs by MTS assay
Assay type: functional
Conditions: MCF7, 72 h
Procedure, shortened: as §1
`CC(=O)N(O)CCCCCNC(=O)CCC(=O)N(O)CCCCCNC(=O)CCC(=O)N(O)CCCCCN` [DEFEROXAMINE] showed an inhibition at 10 µM of 9%.

System: HCT-15
Assay: Antiproliferative activity against human HCT15 cells at 1 uM after 72 hrs by MTS assay
Assay type: functional
Conditions: HCT-15, 72 h
Procedure, shortened: as §1
In the case of `CC(=O)N(O)CCCCCNC(=O)CCC(=O)N(O)CCCCCNC(=O)CCC(=O)N(O)CCCCCN` [DEFEROXAMINE], the inhibition at 1 µM is reported as 0%.

System: MCF7
Assay: Antiproliferative activity against human MCF7 cells at 1 uM after 72 hrs by MTS assay
Assay type: functional
Conditions: MCF7, 72 h
Procedure, shortened: as §1
`CC(=O)N(O)CCCCCNC(=O)CCC(=O)N(O)CCCCCNC(=O)CCC(=O)N(O)CCCCCN` [DEFEROXAMINE] showed an inhibition at 1 µM of 0%.

System: HT-29
Assay: Antiproliferative activity against human HT-29 cells at 1 uM after 72 hrs by MTS assay
Assay type: functional
Conditions: HT-29, 72 h
Procedure, shortened: as §1
`CC(=O)N(O)CCCCCNC(=O)CCC(=O)N(O)CCCCCNC(=O)CCC(=O)N(O)CCCCCN` [DEFEROXAMINE] gave an inhibition at 1 µM of 0%.

System: not listed separately
Assay: Induction of iron chelating activity by calcein fluorescence assay
Assay type: physicochemical
Conditions: not given
Procedure, shortened: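 Cell-free calcein assay in 20 mM HEPES, 150 mM NaCl, pH 7.3, at 20 °C with orbital stirring. Calcein was quenched with iron(III) for 6 h to maximal quenching. Fluorescence recovery (ex 485/em 520 nm) was followed for 1 h at various chelator concentrations, and the initial dequenching rate was derived from the kinetics. Three independent experiments.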
With `CC(=O)N(O)CCCCCNC(=O)CCC(=O)N(O)CCCCCNC(=O)CCC(=O)N(O)CCCCCN` [DEFEROXAMINE] the IC50 was 4.4 µM.

System: K562
Assay: Antiproliferative activity against human K562 cells at 10 uM after 72 hrs by MTS assay
Assay type: functional
Conditions: K562, 72 h
Procedure, shortened: as §1
Compound `CC(=O)N(O)CCCCCNC(=O)CCC(=O)N(O)CCCCCNC(=O)CCC(=O)N(O)CCCCCN` [DEFEROXAMINE] has an inhibition at 10 µM of 0%.

System: HCT-116
Assay: Antiproliferative activity against human HCT116 cells at 10 uM after 72 hrs by MTS assay
Assay type: functional
Conditions: HCT-116, 72 h
Procedure, shortened: as §1
Compound `CC(=O)N(O)CCCCCNC(=O)CCC(=O)N(O)CCCCCNC(=O)CCC(=O)N(O)CCCCCN` [DEFEROXAMINE] has an inhibition at 10 µM of 20%.

System: HCT-116
Assay: Antiproliferative activity against human HCT116 cells at 1 uM after 72 hrs by MTS assay
Assay type: functional
Conditions: HCT-116, 72 h
Procedure, shortened: as §1
`CC(=O)N(O)CCCCCNC(=O)CCC(=O)N(O)CCCCCNC(=O)CCC(=O)N(O)CCCCCN` [DEFEROXAMINE] showed an inhibition at 1 µM of 0%.

System: HT-29
Assay: Antiproliferative activity against human HT-29 cells at 10 uM after 72 hrs by MTS assay
Assay type: functional
Conditions: HT-29, 72 h
Procedure, shortened: as §1
For `CC(=O)N(O)CCCCCNC(=O)CCC(=O)N(O)CCCCCNC(=O)CCC(=O)N(O)CCCCCN` [DEFEROXAMINE], the inhibition at 10 µM was 42%.

System: MCF7
Assay: Antiproliferative activity against doxorubicin-resistant human MCF7 cells at 1 uM after 72 hrs by MTS assay
Assay type: functional
Conditions: MCF7, 72 h
Procedure, shortened: as §1
Work on `CC(=O)N(O)CCCCCNC(=O)CCC(=O)N(O)CCCCCNC(=O)CCC(=O)N(O)CCCCCN` [DEFEROXAMINE] yielded an inhibition at 1 µM of 0%.

System: not listed separately
Assay: Antiproliferative activity against human HepaRG cells after 72 hrs by MTT assay
Assay type: functional, cell-based
Conditions: not given
Procedure, shortened: (§2)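 Proliferating HepaRG cells at day 4 (seeded at 2.5×10⁴/cm² in William's E, 10% FCS, insulin, glutamine, hydrocortisone) were exposed for 72 h to a concentration series, with or without added iron(III) as each line states. Viability was read by MTT (0.5 mg/L as printed) for 3 h in serum-free medium, DMSO-solubilized formazan at 535 nm, expressed as % of control SDH activity.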
`CC(=O)N(O)CCCCCNC(=O)CCC(=O)N(O)CCCCCNC(=O)CCC(=O)N(O)CCCCCN` [DEFEROXAMINE] gave an IC50 of 50 µM.

System: MCF7
Assay: Antiproliferative activity against human MCF7 cells at 10 uM after 72 hrs by MTS assay
Assay type: functional
Conditions: MCF7, 72 h
Procedure, shortened: as §1
With `CC(=O)N(O)CCCCCNC(=O)CCC(=O)N(O)CCCCCNC(=O)CCC(=O)N(O)CCCCCN` [DEFEROXAMINE] the inhibition at 10 µM was 0%.

System: KB
Assay: Antiproliferative activity against human KB cells at 1 uM after 72 hrs by MTS assay
Assay type: functional
Conditions: not given
Procedure, shortened: as §1
With `CC(=O)N(O)CCCCCNC(=O)CCC(=O)N(O)CCCCCNC(=O)CCC(=O)N(O)CCCCCN` [DEFEROXAMINE] the inhibition at 1 µM was 0%.

System: not listed separately
Assay: Antiproliferative activity against human HepaRG cells after 72 hrs by MTT assay in presence of iron(3)
Assay type: functional, cell-based
Conditions: not given
Procedure, shortened: as §2
Compound `CC(=O)N(O)CCCCCNC(=O)CCC(=O)N(O)CCCCCNC(=O)CCC(=O)N(O)CCCCCN` [DEFEROXAMINE] has an IC50 of 70 µM.

System: PC-3
Assay: Antiproliferative activity against human PC3 cells at 10 uM after 72 hrs by MTS assay
Assay type: functional
Conditions: PC-3, 72 h
Procedure, shortened: as §1
Compound `CC(=O)N(O)CCCCCNC(=O)CCC(=O)N(O)CCCCCNC(=O)CCC(=O)N(O)CCCCCN` [DEFEROXAMINE] has an inhibition at 10 µM of 44%.
